This note sets out measurements from ChEMBL document CHEMBL4431303, “Minor Pyranonaphthoquinones from the Apothecia of the Lichen Ophioparma ventosa” (J Nat Prod, 2016).

pIC50: −log10 of the molar value. ≈ marks a conversion by molar mass, not a printed value. Calls of active or inactive are those of the source. The rule behind the calls is not given here.

The nature of assay [1]: Cytotoxicity against human Huh7D12 cells assessed as cell growth inhibition. Type of assay: functional, cell-based. Particulars: Huh-7D12.
The next assay has as its system Caco-2. Briefly: Cytotoxicity against human Caco2 cells assessed as cell growth inhibition. Type of assay: functional, cell-based.
The subject of a further assay is MDA-MB-231. Briefly: Cytotoxicity against human MDA-MB-231 cells assessed as cell growth inhibition. Type of assay: functional, cell-based.
The next assay deals with HCT-116. Put plainly: Cytotoxicity against human HCT116 cells assessed as cell growth inhibition. Type of assay: functional, cell-based. In short, it runs like this:
(§1)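 Inhibition of proliferation tested on a panel of human lines: Huh7D12 (differentiated hepatocellular carcinoma), Caco 2 (differentiating colorectal adenocarcinoma), MDA-MB-231 (breast carcinoma), HCT-116 (actively proliferating colorectal carcinoma), PC3 (prostate carcinoma) and NCI-H2 (lung carcinoma). Diploid skin fibroblasts served as the normal control line. Result reported as IC50.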

The test system of the next assay is PC-3. Briefly: Cytotoxicity against human PC3 cells assessed as cell growth inhibition. Type of assay: functional, cell-based. In short, it runs like this:
as §1

Assay [2] in a line: Cytotoxicity against human NCI-H2 cells assessed as cell growth inhibition. Type of assay: functional, cell-based. In a few lines: as §1
A further assay has as its system Fibroblast. Put plainly: Cytotoxicity against human Fibroblasts assessed as cell growth inhibition. Type of assay: cell-based. In short, it runs like this: as §1
The nature of assay [3]: Antioxidant activity assessed as DPPH radical scavenging activity after 5 mins by spectrophotometric analysis. Type of assay: functional. For orientation: The DPPH test is a chemical assay of radical scavenging.
For a further assay, the system named is B16. Briefly: Cytotoxicity against mouse B16 cells assessed as cell growth inhibition incubated for 72 hrs by MTT assay. The following applies: B16, 72 h. Type of assay: functional, cell-based. A general note: Tetrazolium dyes change colour on reduction, which living cells bring about.
Another assay concerns HaCaT. Put plainly: Cytotoxicity against human HaCaT cells assessed as cell growth inhibition incubated for 72 hrs by MTT assay. Type of assay: functional, cell-based.
A short description of assay [4]: Antioxidant activity after 5 mins by NBT assay. Type of assay: functional. In short, it runs like this: (§2)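 Nonenzymatic superoxide scavenging read in 96-well plates. Final mixture: NADH 78 μM, NBT 50 μM, PMS 10 μM, test compound at 350, 116, 39 and 13 μM. Reagents in 16 mM Tris-HCl pH 8, compounds in DMSO. After 5 min at room temperature, absorbance at 560 nm against a no-PMS blank. IC50 taken from steady-state percent inhibition per dilution. Ascorbic acid as positive control. Triplicates averaged.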

Assay [5] can be described thus: Antioxidant activity assessed as superoxide anion radical scavenging activity after 5 mins by spectrophotometric analysis. Type of assay: functional. In a few lines:
as §2

What is called pIC50 is −log10 of the IC50, conventionally taken in molar units. As a reminder, the IC50 is the concentration at which inhibition is half-maximal.

For the compound `CC(=O)O[C@H]1C(=O)[C@@]2(C)[C@H]([C@H](OC(=O)c3ccccc3)[C@]3(O)C[C@H](OC(=O)[C@H](O)[C@@H](NC(=O)c4ccccc4)c4ccccc4)C(C)=C1C3(C)C)[C@]1(OC(C)=O)CO[C@@H]1C[C@@H]2O` [PACLITAXEL], the negative logarithm of the IC50 (pIC50) was 8.10 in assay [1]; 7.85 in the assay with Caco-2; 7.68 in the assay with MDA-MB-231; 8.52 in the assay on HCT-116; 8.40 with PC-3; 7.70 in [2]. Also, the negative-log IC50 (pIC50) in the assay with Fibroblast was below 6.60.
`O=C(O)c1cc(O)c(O)c(O)c1` [GALLIC ACID]: in assay [3], the IC50 came to 7.2 µg/mL (≈ 42.3 µM).
In the case of `COc1cccc2c1C(=O)c1c(O)c3c(c(O)c1C2=O)C[C@@](O)(C(=O)CO)C[C@@H]3O[C@H]1C[C@H](N)[C@H](O)[C@H](C)O1` [DOXORUBICIN], the pIC50 with B16 was 6.37; in the assay on HaCaT, 6.28; in [1] it was 7.22; with Caco-2 it was 7.52; in the assay on MDA-MB-231, 7.52; in the assay with HCT-116 it was 7.10. Moreover, the values for the pIC50 (with PC-3; in assay [2]; in the assay with Fibroblast) were 7.05, 7.40 and 7.40, respectively.
Regarding `O=C1O[C@H]([C@@H](O)CO)C(O)=C1O` [ASCORBIC ACID], in assay [4], the pIC50 is 4.66. For the same compound, the inhibition result in assay [5] is “Active”.
As to `COC1=CC(=O)c2c(O)c3c(c(O)c2C1=O)[C@@H](OC)[C@H](C)OC3=O`, the half-inhibitory concentration (IC50) result in [3] was “Not Active”. This compound also had a pIC50 in assay [4] of 5.21. The inhibition entry in assay [5] was “Active”.
As to `COC1=CC(=O)c2c(O)c3c(c(O)c2C1=O)C[C@H](C)OC3=O`, the pIC50 in the assay on B16 is 5.62; in the assay on HaCaT, 4.85; in assay [1] it was 5.52; in assay [4] it was 5.72; in the assay with Caco-2 it was 5.40; in the assay on MDA-MB-231, 5.00. The pIC50 with HCT-116 is 5.59; with PC-3, 5.40; in [2] it was 5.60; in the assay on Fibroblast it was 5.40. In assay [3], the 50% inhibitory concentration (IC50) was above 500 µg/mL. Further, the inhibition entry in assay [5] is “Active”.
Consider `COC1=CC(=O)c2c(O)c3c(c(O)c2C1=O)[C@@H]1O[C@@H](C)C[C@@H]1OC3=O`, for which the negative-log IC50 (pIC50) in the assay with B16 was below 5.00; in the assay with HaCaT it was below 5.00; in assay [4] it was 4.30; in assay [5] it was 4.30. Further, the half-maximal inhibitory concentration (IC50) entry in assay [3] is listed as “Not Active”.
Take `CC[C@]1(O)C[C@H]2CN(CCc3c([nH]c4ccccc34)[C@@](C(=O)OC)(c3cc4c(cc3OC)N(C=O)[C@H]3[C@@](O)(C(=O)OC)[C@H](OC(C)=O)[C@]5(CC)C=CCN6CC[C@]43[C@@H]65)C2)C1` [VINCRISTINE]: the figures for the negative logarithm of the IC50 (pIC50) in the assay on B16 and with HaCaT were 6.30 and 6.19, respectively.
Regarding `CC[C@H](CO)Nc1nc(NCc2ccccc2)c2ncn(C(C)C)c2n1` [SELICICLIB], the negative logarithm of the IC50 (pIC50) in assay [2] was 4.74; in the assay on Fibroblast, 5.15.
